Laboratory results as given in the RNAGym collection of RNA variant scans (doi:10.1126/science.aae0568).
Variants at the floor of the assay were thinned out.

B1: tRNA (parent)
chain: GUUCCGUUGGCGUAAUGGUAACGCGUCUCCCUCCUAAGGAGAAGACUGCGGGUUCGAGUCCCGUACGGAACG

Variants of: B1
Assay: yeast fitness relative to wild type (ratio to wild type); higher = fitter; tRNA-Arg(CCU), competitive growth, 37 C, YPD
Procedure, shortened: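 Variants of the tRNA-Arg(CCU) gene, chemically synthesised with a 3% per-site mutation rate at 69 sites, were placed at the native genomic locus in Saccharomyces cerevisiae. The pooled strains were competed in YPD at 37°C for 24 hours in six parallel replicates. Gene amplicons from the start population and from each end population were read by 100-nucleotide paired-end sequencing. Darwinian fitness relative to wild type came from changes in genotype frequencies; genotypes needed ≥ 100 starting reads, and estimates < 0.5 were set to 0.5.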

Variant	yeast fitness
GAUGCGUUGGCGUAAUGGUAACGCGUCUCCCUCCUAAGGAGGAGUCUGCGGGUUCGAGUCCCGUAUGGAACG	≤ 0.5
GAUCCGUUGGCGUAAUGGUAACGCGUCUCCCUCCUAAGGUGAAGACUACGGGUUCGAGUCCCGUACGGAACG	0.681
GAUCCGUUGGCGUAAUGGUAACGCGUCUCCCUCCUAAGGAGAAGCCUGCGGGUUCGAGUCCCGUCCGGAACG	0.764
GAUCCGUUGGCGUAAUGGUAACGCGUCUCCCUCCUAAGGAGAAGCCUGCGGGUUCGAGUCCCGUUCGGAACG	0.624
GAUCCGUUGGCGUAAUGGUAACGCGUCUCCCUCCUAGGGAGAAGACUGCGGGUUCGAGUCCCGUACGGAACG	0.659
GAUCCGUUGGCGUAAUGGUAACGCGUCUCCCUCCUAAGGAGAGGACUGCGGGUUCGAGUCCCGUACGGAACG	0.988
GAUCCGUUGGCGUAAUGGUAACGCGUCUCCCUCCUAAGGAGAUGACUGCGGGUUCGAGUCCCGUACGGAACG	0.956
GAUGCGUAGGCAUAAUGGUAACGCGUCUCCCUCCUAAGGAGAAGACUACGGGUUCGAGUCCCGUACGGCACG	0.544
GAUCCGUUGGCGUAAUGGUGACGCGUGUCCCUCCUAAGGAGAAGACUGCGGGUUCGAGUCCCGUACGGAACG	≤ 0.5
GAUCCGUUGGCGUAAUGGUAACGCGUCUCCCUCCUGAGGAGAAGACUGAGGGUUCGAGUCCCGUACGGAACG	≤ 0.5
GAUCCGUUGGCGUAAUGGUAACGCGUCUCCCUCCUAAGGAGAAGCCUGCGGGUUAGAGUCCCGUACGGAACG	≤ 0.5
GAUGCGUUGGCGUAAUGGUAACGCGUCUCCCUCUUAAGGAGAAGACUGCGGGUUCGAGUCCCGUACGGAACG	≤ 0.5
GAUCCGUUGGCGUAAUGGUAACGCGUCUCCCUCCUUAGGAGAAGACUGCGGGUUCGAGUCCCGUACGGAACG	0.596
GAUCCGUUGGCGUAAUGGUAACGCGUCUCCCUCCUCAGGAGAAGACUGCGGGUUCGAGUCCCGUACGGAACG	0.518
GAUCCGUUGGCGUAAUGGUGACGCGUCUCCAUCCUAAGGAGAUGACUGCGGGUUCGAGUCACGUACGGAACG	≤ 0.5
GAUGGGUUGGCGUAAUGGUAACGCAUCUCGCUCAUAAGGAGAAGACUGGGGGUUCGAGUCCCGUACGGAACG	≤ 0.5
GAUCCGUUGGCGUAAUGGUAACGCGUCUCCCUCCUAGGGAGAAGACUGCGGGUUUGAGUCCCGUACGGAACG	≤ 0.5
GAUCCGUUGGCGUAAUGGUAUCGCGUCUCCCUCCUAAGGAGAAGACUGCGGGUUCGAGUCCCGUACGGAACG	0.686
GAUCCGUUGGCGUAAUGGUAACGCGUCUCCCUCCUAAGGAGAAGACUGCGGGUUCGUGUCUCGUAGGGAACG	≤ 0.5

Variant	yeast fitness
GAUGCGUUGGCGUAAUGGUAACGCGUCUCCCUCCUAAGGAGAAGACUGCGGGUUCAAAUCCCGUCCGGAACG	≤ 0.5
GAUUCGUUGGCGUAAUGGUAACGCGUCACUCUCCUAAGGAGAAGACUGCGGGUUCGGGUCCCGUACGGAACG	0.688
GAUCCGUUGGCGUAAUGGUAACGCGUCUCCCUCCUAAGGGGAAGACUGCGGGUUCGAGUCCCGUACGGAACG	0.932
GAUCCGUUGGCGUAAUGGUAACGCGUCUCCCUCCUAAGGUGAAGACUGCGGGUUCGAGUCCCGUCCGGAACG	≤ 0.5
GAUACGUUGGCGUAAUGCUAACGCGUCUCCCUCCUAAGGAGAAGACAGCGGGUUUGAGUCCCGUACGGAACG	0.793
GAUCCGUUGGCGUAAUGGUGACGCGUCUCCCUCCUAAGGAGAAGACUGUGGGUUCGAGUCCCGUACGGAACG	0.605
GAUCCGUUGGCGUAAUGGUAACGCGUCUCCCUCCUCAGGAGAAGCCUGCGGGUUGGAGUCCAGUACGAAACG	≤ 0.5
GAUCCGUUGGCGUAAUGGUAUCGCGUCUCCCUCCUAAGGAGAAGACUGCAGGUUCGAGUCCCGUACGGAACG	≤ 0.5
GAUUCGUGGGCGUAAUGGUAACGCGUCUCCCUCCUAAGGAGAAGACUGCGGGUUGGAGUCCCGUACGAAACG	≤ 0.5
GAUCCGUUGGCGUAAUGGUACCGCGUCUUCCUCCUAAGGAGAAGACUGCGGCUUCGAGUCCCGUACGGAACG	≤ 0.5
GAUACGUUGGCGUAAUGGGAACGCGUCUCCCUCCUAAGGAGAAGACUGCGGGUUCGAGUCCCGUACGGAACG	≤ 0.5
GAUCCGUUGGCGUAAUGGUAGCGCGUCUCCCUCCUUAGGAGAAGACUGCGGGUUCGAGUCCCGUACGGAACG	0.624
GAUUCGUUGCCGUAAUGGUAACGCGUCUUCCACCUAAGGAGAUGACUGCGGGUUCGAGUCCCGUACGGAACG	≤ 0.5
GAUGCGUUGGCGUAAUGGUAACGCGUCUCCCUCCUAAGGAGAAGACUGCGGGUUCGAGUCCCGUACGGAACG	0.838
GAUCCGUUGGCGUAAUGGUAUCGCGUCUCCCUCCUAAGGAGGAGACUGCGGGUUCGAGUCCCGUACGGAACG	≤ 0.5
GAUACAUUGGCGUAAUGGUAACGCGUCUGCCUCCUAAGGAGAAGACUGCGGGUUCGGGUCCCGUACGGAACG	≤ 0.5
GAUCCGUUGGCGUAAUGGUAGCGCGUCUUCCUCCUAAGGUGAAGACUGGGGGUUCGAGUCCCGUACGGAACG	≤ 0.5
GAUCCGUUGGCGUAAUGGUUCCGCGUUUCCCUACUAAGGAGAAGACUGCGGGUUCGAGUCCCGUACGGACCG	0.528
GAUGCGUUGGCGUUAUGGUAACGCGUCUCCCUCCUAAGGAGAAGACUGCGGGUUCGAGUACCGUACGGAACG	≤ 0.5
